Source: ChEMBL document CHEMBL4033785, “Increased Potency and Selectivity for Group III Metabotropic Glutamate Receptor Agonists Binding at Dual sites” (J Med Chem, 2018)

Assays:
[1] = target: T1, Metabotropic glutamate receptor 8 (Homo sapiens, UniProt O00222); experiment: Agonist activity at mGlu8 (unknown origin) expressed in HEK293 cells coexpressing chimeric Gq/i protein assessed as [3H]inositol phosphate accumulation after 30 mins by scintillation and luminescence counting method; type: functional, cell-based
How it was run: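 Receptor transiently co-expressed in HEK293 cells (electroporation) with chimeric G-protein and glutamate transporter EAAT3. Cells labelled overnight with 3H-myoinositol, stimulated with agonist 30 min, lysed 1 h in cold 0.1 M formic acid. 3H-IP isolated on Dowex ion exchange and counted. IP expressed relative to IP plus membrane radioactivity. Points in triplicate; EC50 from Hill-equation fit.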

Homo sapiens [2] = species on record: Homo sapiens; experiment: Selectivity ratio of EC50 for mGlu8 (unknown origin) expressed in HEK293 cells coexpressing chimeric Gq/i protein assessed as [3H]inositol phosphate accumulation to EC50 for mGlu4 (unknown origin) expressed in HEK293 cells coexpressing chimeric Gq/i protein assessed as [3H]inositol phosphate accumulation; type: cell-based
How it was run: (§1)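 Ratio of mGlu8 EC50 to mGlu4 EC50, both from the same functional assay. Both receptors were co-expressed in HEK293 cells with chimeric G-protein and EAAT3 and read by 3H-IP accumulation or by Fluo-4 Ca2+ release.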

[3] = target: T1, Metabotropic glutamate receptor 8; experiment: Agonist activity at mGlu8 (unknown origin) expressed in HEK293 cells coexpressing chimeric Gq/i protein assessed as increase in intracellular calcium accumulation by Fluo-4 AM dye based fluorescence assay; type: functional, cell-based
[4] = target: Metabotropic glutamate receptor 4 (Homo sapiens, UniProt Q14833); experiment: Agonist activity at mGlu4 (unknown origin) expressed in HEK293 cells coexpressing chimeric Gq/i protein assessed as increase in intracellular calcium accumulation by Fluo-4 AM dye based fluorescence assay; type: functional, cell-based
Homo sapiens [5] = species on record: Homo sapiens; experiment: Selectivity ratio of EC50 for mGlu8 (unknown origin) expressed in HEK293 cells coexpressing chimeric Gq/i protein assessed as increase in intracellular calcium accumulation to EC50 for mGlu4 (unknown origin) expressed in HEK293 cells coexpressing chimeric Gq/i protein assessed as increase in intracellular calcium accumulation; type: cell-based; how it was run: as §1
[6] = target: Metabotropic glutamate receptor 7 (Homo sapiens, UniProt Q14831); experiment: Agonist activity at mGlu7 (unknown origin) expressed in HEK293 cells coexpressing chimeric Gq/i protein assessed as increase in intracellular calcium accumulation by Fluo-4 AM dye based fluorescence assay; type: functional, cell-based
[7] = target: Metabotropic glutamate receptor 6 (Homo sapiens, UniProt O15303); experiment: Agonist activity at mGlu6 (unknown origin) expressed in HEK293 cells coexpressing chimeric Gq/i protein assessed as increase in intracellular calcium accumulation by Fluo-4 AM dye based fluorescence assay; type: functional, cell-based
Chain of Metabotropic glutamate receptor 6 (O15303 whole entry): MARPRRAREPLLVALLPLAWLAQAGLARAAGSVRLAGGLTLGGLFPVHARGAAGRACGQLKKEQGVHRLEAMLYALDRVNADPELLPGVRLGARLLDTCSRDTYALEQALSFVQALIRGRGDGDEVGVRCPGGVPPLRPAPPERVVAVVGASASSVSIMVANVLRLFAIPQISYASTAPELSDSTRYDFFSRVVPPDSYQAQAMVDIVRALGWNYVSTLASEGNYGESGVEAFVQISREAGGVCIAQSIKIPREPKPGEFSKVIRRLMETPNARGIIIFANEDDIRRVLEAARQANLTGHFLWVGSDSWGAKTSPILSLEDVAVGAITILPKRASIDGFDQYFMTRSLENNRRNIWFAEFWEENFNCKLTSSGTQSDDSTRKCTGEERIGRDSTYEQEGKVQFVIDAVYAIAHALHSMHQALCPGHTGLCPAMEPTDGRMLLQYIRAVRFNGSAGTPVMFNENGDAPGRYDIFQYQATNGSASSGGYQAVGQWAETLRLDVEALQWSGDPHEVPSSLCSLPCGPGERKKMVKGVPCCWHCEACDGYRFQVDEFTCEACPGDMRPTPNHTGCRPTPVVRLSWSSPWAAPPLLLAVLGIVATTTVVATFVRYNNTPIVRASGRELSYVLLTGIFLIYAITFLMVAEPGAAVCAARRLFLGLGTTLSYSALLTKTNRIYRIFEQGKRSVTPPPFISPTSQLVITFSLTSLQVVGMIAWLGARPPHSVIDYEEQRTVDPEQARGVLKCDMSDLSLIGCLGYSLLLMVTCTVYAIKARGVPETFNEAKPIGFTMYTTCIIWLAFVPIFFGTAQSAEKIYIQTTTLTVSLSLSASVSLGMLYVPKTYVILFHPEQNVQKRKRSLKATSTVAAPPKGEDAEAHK

Chain of Metabotropic glutamate receptor 7 (Q14831 whole entry): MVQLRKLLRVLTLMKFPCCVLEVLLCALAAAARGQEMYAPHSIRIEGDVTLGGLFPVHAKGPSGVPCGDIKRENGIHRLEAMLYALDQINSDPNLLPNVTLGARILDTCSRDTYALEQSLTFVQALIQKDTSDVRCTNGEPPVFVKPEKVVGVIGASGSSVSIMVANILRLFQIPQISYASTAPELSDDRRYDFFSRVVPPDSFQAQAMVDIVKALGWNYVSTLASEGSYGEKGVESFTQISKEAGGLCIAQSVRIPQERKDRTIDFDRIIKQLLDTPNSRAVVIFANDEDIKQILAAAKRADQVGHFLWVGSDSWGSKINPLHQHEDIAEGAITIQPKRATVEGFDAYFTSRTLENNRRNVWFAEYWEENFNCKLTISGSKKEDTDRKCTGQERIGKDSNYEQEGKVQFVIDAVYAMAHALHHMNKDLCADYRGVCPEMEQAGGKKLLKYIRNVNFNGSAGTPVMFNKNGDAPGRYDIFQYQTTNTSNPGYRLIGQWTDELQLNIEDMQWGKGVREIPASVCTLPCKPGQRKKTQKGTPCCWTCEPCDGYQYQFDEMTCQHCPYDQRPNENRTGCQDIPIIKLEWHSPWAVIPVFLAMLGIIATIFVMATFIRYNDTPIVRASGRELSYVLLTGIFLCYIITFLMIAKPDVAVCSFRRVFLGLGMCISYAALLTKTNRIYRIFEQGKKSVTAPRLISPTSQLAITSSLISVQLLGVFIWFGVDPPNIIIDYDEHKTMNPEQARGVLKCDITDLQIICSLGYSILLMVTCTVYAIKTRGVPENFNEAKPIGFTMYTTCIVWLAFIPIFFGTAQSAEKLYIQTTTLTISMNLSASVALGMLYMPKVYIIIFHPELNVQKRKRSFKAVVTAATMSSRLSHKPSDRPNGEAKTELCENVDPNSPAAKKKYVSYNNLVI
Chain of Metabotropic glutamate receptor 4 (Q14833 whole entry): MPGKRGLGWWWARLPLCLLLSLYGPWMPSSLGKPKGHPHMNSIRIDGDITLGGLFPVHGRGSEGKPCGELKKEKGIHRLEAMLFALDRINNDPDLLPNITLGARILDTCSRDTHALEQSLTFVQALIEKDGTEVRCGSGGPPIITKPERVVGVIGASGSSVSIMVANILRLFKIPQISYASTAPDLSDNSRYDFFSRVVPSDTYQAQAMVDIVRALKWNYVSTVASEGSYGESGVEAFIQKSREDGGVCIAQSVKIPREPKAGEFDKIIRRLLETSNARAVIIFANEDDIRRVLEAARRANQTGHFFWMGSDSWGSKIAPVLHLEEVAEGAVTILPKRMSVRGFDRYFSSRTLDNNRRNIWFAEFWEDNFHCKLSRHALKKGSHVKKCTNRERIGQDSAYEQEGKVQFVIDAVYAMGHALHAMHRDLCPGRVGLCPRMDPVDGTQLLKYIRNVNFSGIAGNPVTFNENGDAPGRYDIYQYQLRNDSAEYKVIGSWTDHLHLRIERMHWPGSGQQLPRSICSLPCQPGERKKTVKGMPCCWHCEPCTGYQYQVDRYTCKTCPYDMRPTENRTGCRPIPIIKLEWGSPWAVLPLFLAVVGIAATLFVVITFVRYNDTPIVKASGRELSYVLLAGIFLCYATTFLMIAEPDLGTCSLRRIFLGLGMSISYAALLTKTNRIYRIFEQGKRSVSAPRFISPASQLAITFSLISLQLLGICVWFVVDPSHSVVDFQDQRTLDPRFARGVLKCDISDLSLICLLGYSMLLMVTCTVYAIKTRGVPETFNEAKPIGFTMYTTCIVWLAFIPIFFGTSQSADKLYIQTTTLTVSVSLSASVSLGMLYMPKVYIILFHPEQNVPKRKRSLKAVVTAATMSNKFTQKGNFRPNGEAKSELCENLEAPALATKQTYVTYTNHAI
T1 sequence (O00222 whole entry): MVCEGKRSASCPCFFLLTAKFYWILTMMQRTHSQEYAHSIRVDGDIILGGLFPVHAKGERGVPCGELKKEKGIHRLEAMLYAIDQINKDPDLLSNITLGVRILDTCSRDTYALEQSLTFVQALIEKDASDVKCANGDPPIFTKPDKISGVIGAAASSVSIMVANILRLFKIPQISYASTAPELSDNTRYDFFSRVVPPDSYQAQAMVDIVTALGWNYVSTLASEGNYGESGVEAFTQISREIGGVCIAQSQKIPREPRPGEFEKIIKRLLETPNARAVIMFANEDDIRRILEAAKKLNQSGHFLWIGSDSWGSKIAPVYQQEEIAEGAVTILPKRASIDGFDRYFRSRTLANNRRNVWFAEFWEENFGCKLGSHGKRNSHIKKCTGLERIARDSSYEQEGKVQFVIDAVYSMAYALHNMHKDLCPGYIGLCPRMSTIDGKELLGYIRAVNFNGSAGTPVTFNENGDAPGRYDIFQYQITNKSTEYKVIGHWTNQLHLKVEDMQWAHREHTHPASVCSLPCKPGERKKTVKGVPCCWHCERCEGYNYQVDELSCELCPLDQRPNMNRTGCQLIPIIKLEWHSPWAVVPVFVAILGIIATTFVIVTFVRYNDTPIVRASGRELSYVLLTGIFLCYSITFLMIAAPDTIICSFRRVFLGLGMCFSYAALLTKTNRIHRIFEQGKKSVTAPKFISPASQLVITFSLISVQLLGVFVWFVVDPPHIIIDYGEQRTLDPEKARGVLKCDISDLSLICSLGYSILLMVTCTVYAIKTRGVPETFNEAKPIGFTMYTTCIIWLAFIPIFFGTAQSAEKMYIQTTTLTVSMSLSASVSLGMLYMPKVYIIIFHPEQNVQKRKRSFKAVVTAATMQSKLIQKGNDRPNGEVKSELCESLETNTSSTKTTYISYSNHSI

Structure (SMILES) | EC50 [1] [µM] | Ratio EC50 (Homo sapiens [2]) | EC50 [3] [µM] | EC50 [4] [µM] | Ratio EC50 (Homo sapiens [5]) | EC50 [6] [µM] | EC50 [7] [µM]
N[C@@H](CCP(=O)(O)C(O)c1ccc([N+](=O)[O-])cc1[N+](=O)[O-])C(=O)O (some centres not stated) | 4.6 | 3.1 | – | – | – | – | –
N[C@@H](CCP(=O)(O)C(O)c1ccc(O)c(C(=O)O)c1)C(=O)O (some centres not stated) | – | – | 40 | 15.8 | 2.5 | – | –
N[C@@H](CCP(=O)(O)C(NCc1cccc2ccccc12)c1cccc([N+](=O)[O-])c1)C(=O)O (some centres not stated) | – | – | 35.4 | 7.9 | 4.3 | – | –
N[C@@H](CCP(=O)(O)C(O)c1cc([N+](=O)[O-])cc([N+](=O)[O-])c1O)C(=O)O (some centres not stated) | 4.5 | 1.9 | – | – | – | – | –
N[C@@H](CCP(=O)(O)[C@@H](O)c1cc(F)c(O)c([N+](=O)[O-])c1)C(=O)O | – | – | 17.1 | 9.77 | 1.8 | 53.8 | 10.2
CCOc1cc([C@H](O)P(=O)(O)CC[C@H](N)C(=O)O)cc([N+](=O)[O-])c1O | – | – | 6.5 | 6.4 | 1 | – | –
N[C@@H](CCP(=O)(O)[C@H](O)c1cccc([N+](=O)[O-])c1)C(=O)O | – | – | 1.25 | 1 | 1.2 | > 100 | 2.4
COc1ccc([C@@H](O)P(=O)(O)CC[C@H](N)C(=O)O)cc1[N+](=O)[O-] | – | – | 2.5 | 2 | 1.2 | > 100 | 4.5
N[C@@H](CCP(=O)(O)C(O)c1c[nH]c2ncccc12)C(=O)O (some centres not stated) | – | – | 6.9 | 3.4 | 2 | – | –
N[C@@H](CCP(=O)(O)C(O)c1ccc(C(F)(F)F)o1)C(=O)O (some centres not stated) | 5.2 | 3.1 | – | – | – | – | –
N[C@@H](CCP(=O)(O)C(NCc1ccccc1)c1cccc([N+](=O)[O-])c1)C(=O)O (some centres not stated) | – | – | 29.7 | 25.3 | 1.2 | – | –
COc1cc([C@@H](O)P(=O)(O)CC[C@H](N)C(=O)O)cc([N+](=O)[O-])c1O | – | – | 18 | 0.72 | – | 63 | 1.1
NC(c1csc([N+](=O)[O-])c1)P(=O)(O)CC[C@H](N)C(=O)O (some centres not stated) | 1.8 | 2.2 | – | – | – | – | –
N[C@@H](CCP(=O)(O)C(O)c1ccc(OCC(=O)O)cc1)C(=O)O (some centres not stated) | – | – | – | – | 256 | – | –
N[C@@H](CCP(=O)(O)C(O)c1c([N+](=O)[O-])cccc1[N+](=O)[O-])C(=O)O (some centres not stated) | 2.9 | 1.7 | – | – | – | – | –
N[C@@H](CCP(=O)(O)C(O)c1ccnc(O)c1)C(=O)O (some centres not stated) | – | – | 81 | 42 | 1.9 | – | –
N#Cc1cccc(C(O)P(=O)(O)CC[C@H](N)C(=O)O)c1 (some centres not stated) | 219 | 5.3 | – | – | – | – | –
N[C@@H](CCP(=O)(O)C(O)c1ccc(C(F)(F)F)cc1)C(=O)O (some centres not stated) | 34 | 2.3 | – | – | – | – | –
N[C@@H](CCP(=O)(O)Cc1cccc(C(=O)O)c1)C(=O)O | 511 | 2.4 | – | > 100 | – | – | –
N[C@@H](CCP(=O)(O)[C@H](O)c1cc(F)c(O)c([N+](=O)[O-])c1)C(=O)O | – | – | 34.3 | 2.42 | 14 | 39 | 0.76
N[C@@H](CCP(=O)(O)C(O)c1ccc(O)nc1)C(=O)O (some centres not stated) | – | – | 17 | 33 | 0.5 | – | –
CCOc1cc([C@@H](O)P(=O)(O)CC[C@H](N)C(=O)O)cc([N+](=O)[O-])c1O | – | – | 22 | 5.1 | 4.4 | – | –

Structure (SMILES) | EC50 [1] [µM] | Ratio EC50 (Homo sapiens [2]) | EC50 [3] [µM] | EC50 [4] [µM] | Ratio EC50 (Homo sapiens [5]) | EC50 [6] [µM] | EC50 [7] [µM]
N[C@@H](CCP(=O)(O)C(O)c1cc([N+](=O)[O-])cc([N+](=O)[O-])c1)C(=O)O (some centres not stated) | 6.6 | 4.5 | – | – | – | – | –
CCOc1cc(C(O)P(=O)(O)CC[C@H](N)C(=O)O)cc([N+](=O)[O-])c1O (mixture of isomers) | – | – | 20 | – | 2.4 | – | –
N[C@@H](CCP(=O)(O)C(NCCc1ccccc1)c1cccc([N+](=O)[O-])c1)C(=O)O (some centres not stated) | – | – | 7.2 | 4.41 | 1.6 | – | –
CS(=O)(=O)c1ccc(C(O)P(=O)(O)CC[C@H](N)C(=O)O)cc1 (some centres not stated) | – | – | > 100 | 59 | – | > 100 | > 100
N[C@@H](CCP(=O)(O)C(O)c1ccc([N+](=O)[O-])c(O)c1)C(=O)O (some centres not stated) | 19.8 | 8.7 | – | – | – | – | –
CC(=O)c1ccc(C(O)P(=O)(O)CC[C@H](N)C(=O)O)cc1 (some centres not stated) | 14 | 1.8 | – | – | – | – | –
COc1ccc(C(O)P(=O)(O)CC[C@H](N)C(=O)O)cc1 (some centres not stated) | – | – | 61 | 6.5 | 9.3 | – | 23
COc1cc([C@H](O)P(=O)(O)CC[C@H](N)C(=O)O)cc([N+](=O)[O-])c1O | – | – | 26 | 4.4 | – | 100 | 2.4
N[C@@H](CCP(=O)(O)C(O)c1cccc([N+](=O)[O-])c1)C(=O)O (mixture of isomers) | – | 2.8 | – | – | 2 | – | –
NC(c1cccc([N+](=O)[O-])c1)P(=O)(O)CC[C@H](N)C(=O)O (some centres not stated) | – | 4.1 | – | – | – | – | –
N[C@@H](CCP(=O)(O)C(O)c1ccncc1)C(=O)O (some centres not stated) | – | – | 26.2 | 28 | 1 | – | –
N[C@@H](CCP(=O)(O)[C@@H](O)c1cccc([N+](=O)[O-])c1)C(=O)O | – | – | 1.3 | 0.32 | – | > 100 | 3.2
N[C@@H](CCP(=O)(O)C(O)c1coc(C(=O)O)c1)C(=O)O (some centres not stated) | 9.2 | 4.6 | – | – | – | – | –
CCCCCCNC(c1cccc([N+](=O)[O-])c1)P(=O)(O)CC[C@H](N)C(=O)O (some centres not stated) | – | – | 22.8 | 25 | 0.9 | – | –
Nc1ccc(C(O)P(=O)(O)CC[C@H](N)C(=O)O)cc1 (some centres not stated) | 8.4 | 0.9 | 8.4 | 8.8 | 0.9 | 11.6 | –
N[C@@H](CCP(=O)(O)C(O)c1ccc(O)cc1)C(=O)O (some centres not stated) | – | – | 25 | 7.7 | 3.2 | – | –
N[C@@H](CCP(=O)(O)C(O)c1cc([N+](=O)[O-])ccc1O)C(=O)O (some centres not stated) | 4.2 | 4.6 | – | – | – | – | –
COc1ccc(C(O)P(=O)(O)CC[C@H](N)C(=O)O)cc1[N+](=O)[O-] (some centres not stated) | 2.7 | 1.7 | 3.8 | 3.5 | 1 | – | –
COc1cc(CP(=O)(O)CC[C@H](N)C(=O)O)cc([N+](=O)[O-])c1O | – | – | 28 | 19 | 1.5 | – | –
N[C@@H](CCP(=O)(O)C(O)c1ccc(O)c([N+](=O)[O-])c1)C(=O)O (some centres not stated) | – | 18 | 73 | 1.5 | 48 | – | –
N[C@@H](CCP(=O)(O)C(O)c1cccc([N+](=O)[O-])c1O)C(=O)O (some centres not stated) | 21.2 | 0.92 | – | – | – | – | –
CCCCCCCCNC(c1cccc([N+](=O)[O-])c1)P(=O)(O)CC[C@H](N)C(=O)O (some centres not stated) | – | – | 38 | 6.1 | 6.3 | – | –
